Results on 12 compounds are retold here after ChEMBL document CHEMBL1629491, “Post Groebke-Blackburn multicomponent protocol: synthesis of new polyfunctional imidazo[1,2-a]pyridine and imidazo[1,2-a]pyrimidine derivatives as potential antimicrobial agents” (2010).

Holding throughout (format): functional
Assay [1] relates to Priestia megaterium. Briefly: Antimicrobial activity against Bacillus megaterium after 24 hrs […]. An outline of the steps: (§1)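 Broth microdilution MIC. Bacteria were grown in Luria broth (1% tryptone, 0.5% yeast extract, 0.5% NaCl, pH 7.2) at 37 °C for 24 h. Mid-log cultures were read at OD540 and diluted to OD 0.004 (5 × 10⁵ CFU/mL) before inoculation. Compounds in DMSO were given as eleven twofold serial dilutions, and plates were incubated at 37 °C for 24 h. MIC was the lowest concentration with no visible growth by turbidity. Cefixime, amoxicillin and vancomycin were the positive controls.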

Assay [2] has as its system Enterococcus faecalis. The assay is described as follows: Antimicrobial activity against Enterococcus faecalis after 24 hrs […]. An outline of the steps:
as §1
On the technique in general: In an ELISA, binding on a coated surface is turned into a signal by an enzyme label.

Assay [3] concerns Klebsiella aerogenes. The assay is described as follows: Antimicrobial activity against Enterobacter aerogenes after 24 hrs […]. An outline of the steps:
as §1

Assay [4] concerns Escherichia coli. Briefly: Antimicrobial activity against Escherichia coli after 24 hrs […]. An outline of the steps: as §1
Assay [5] has as its system Pseudomonas aeruginosa. The assay is described as follows: Antimicrobial activity against Pseudomonas aeruginosa after 24 hrs […]. An outline of the steps: as §1
Assay [6] deals with Staphylococcus aureus. The assay is described as follows: Antimicrobial activity against Staphylococcus aureus after 24 hrs […]. An outline of the steps: as §1

Each structure is given as a SMILES string. ≈ marks a conversion by molar mass, not a printed value.

Consider `Cc1ccc(-c2nc3ccc(-c4nc5ccc(Oc6ccccc6)cc5[nH]4)cn3c2Nc2ccccc2)cc1`, for which the minimum inhibitory concentration (MIC) turned out to be 65.5 µg/mL (≈ 129 µM) in assay [1]; 46.5 µg/mL (≈ 91.6 µM) in assay [2]; 57.3 µg/mL (≈ 113 µM) in assay [3]; 34.8 µg/mL (≈ 68.5 µM) in assay [4]; 45.4 µg/mL (≈ 89.5 µM) in assay [5]; 54.9 µg/mL (≈ 108 µM) in assay [6].

In the case of `Clc1ccc2nc(-c3cnc4nc(-c5ccc(Br)cc5)c(Nc5ccccc5)n4c3)[nH]c2c1`, the MIC in assay [1] is 13.7 µg/mL (≈ 26.6 µM); in assay [2], 5.87 µg/mL (≈ 11.4 µM); in assay [3], 2.75 µg/mL (≈ 5.33 µM); in assay [4] it was 2.78 µg/mL (≈ 5.39 µM); in assay [5] it was 2.55 µg/mL (≈ 4.94 µM); in assay [6], 1.84 µg/mL (≈ 3.57 µM).

Turning to `Fc1ccc2nc(-c3ccc4nc(-c5ccc(Oc6ccccc6)cc5)c(Nc5ccccc5)n4c3)[nH]c2c1`, the minimum inhibitory concentration (MIC) in assay [1] was determined as 21.6 µg/mL (≈ 42.2 µM); in assay [2], 15.3 µg/mL (≈ 29.9 µM); in assay [3] it was 11.5 µg/mL (≈ 22.6 µM); in assay [4] it was 10.7 µg/mL (≈ 20.9 µM); in assay [5] it was 12.4 µg/mL (≈ 24.3 µM); in assay [6] it was 12.1 µg/mL (≈ 23.7 µM).

Consider `Cc1ccc(-c2nnc(-c3ccc4nc(-c5ccc(Br)cc5)c(Nc5ccccc5)n4c3)o2)cc1`, for which the MIC came out at 16.6 µg/mL (≈ 31.7 µM) in assay [1]; 11.8 µg/mL (≈ 22.6 µM) in assay [2]; 11.3 µg/mL (≈ 21.6 µM) in assay [3]; 12.4 µg/mL (≈ 23.7 µM) in assay [4]; 10.2 µg/mL (≈ 19.5 µM) in assay [5]; 12.3 µg/mL (≈ 23.5 µM) in assay [6].

As to `Cc1ccc(-c2nc3ccc(-c4nc5ccc(Br)cc5[nH]4)cn3c2Nc2ccccc2)cc1`, the MIC in assay [1] stood at 14 µg/mL (≈ 28.2 µM); in assay [2], 6.28 µg/mL (≈ 12.7 µM); in assay [3], 7.15 µg/mL (≈ 14.5 µM); in assay [4] it was 3.18 µg/mL (≈ 6.43 µM); in assay [5], 5.22 µg/mL (≈ 10.6 µM); in assay [6], 5.11 µg/mL (≈ 10.3 µM).

As to `Cc1ccc2nc(-c3ccc4nc(-c5ccc(Br)cc5)c(Nc5ccccc5)n4c3)[nH]c2c1`, the minimal inhibitory concentration (MIC) in assay [1] was determined as 18.6 µg/mL (≈ 37.6 µM); in assay [2], 13.6 µg/mL (≈ 27.6 µM); in assay [3] it was 11.8 µg/mL (≈ 23.8 µM); in assay [4], 10.3 µg/mL (≈ 20.9 µM); in assay [5], 13.4 µg/mL (≈ 27 µM); in assay [6], 9.51 µg/mL (≈ 19.2 µM).

On to `Cc1ccc(-c2nnc(-c3cnc4nc(-c5ccc(Br)cc5)c(Nc5ccccc5)n4c3)o2)cc1`, for which the MIC in assay [1] was determined as 13.6 µg/mL (≈ 26 µM); in assay [2] it was 8.71 µg/mL (≈ 16.6 µM); in assay [3] it was 6.43 µg/mL (≈ 12.3 µM); in assay [4], 8.56 µg/mL (≈ 16.4 µM); in assay [5], 7.64 µg/mL (≈ 14.6 µM); in assay [6] it was 5.31 µg/mL (≈ 10.1 µM).

Turning to `Fc1ccc(-c2cnc(-c3cnc4nc(-c5ccc(Br)cc5)c(Nc5ccccc5)n4c3)[nH]2)cc1`, the MIC in assay [1] stood at 9.17 µg/mL (≈ 17.5 µM); in assay [2] it was 4.21 µg/mL (≈ 8.01 µM); in assay [3], 1.11 µg/mL (≈ 2.11 µM); in assay [4], 1.15 µg/mL (≈ 2.19 µM); in assay [5], 2.34 µg/mL (≈ 4.45 µM); in assay [6], 0.63 µg/mL (≈ 1.2 µM).

As to `Fc1ccc(-c2nnc(-c3cnc4nc(-c5ccc(Br)cc5)c(Nc5ccccc5)n4c3)o2)cc1`, the MIC in assay [1] stood at 5.45 µg/mL (≈ 10.3 µM); in assay [2], 1.92 µg/mL (≈ 3.64 µM); in assay [3], 0.94 µg/mL (≈ 1.78 µM); in assay [4], 1.33 µg/mL (≈ 2.52 µM); in assay [5] it was 1.87 µg/mL (≈ 3.55 µM); in assay [6] it was 0.64 µg/mL (≈ 1.21 µM).

Consider `Clc1ccc(-c2cnc(-c3ccc4nc(-c5ccc(Br)cc5)c(Nc5ccccc5)n4c3)[nH]2)cc1`, for which the minimal inhibitory concentration (MIC) in assay [1] came to 9.13 µg/mL (≈ 16.9 µM); in assay [2], 2.96 µg/mL (≈ 5.47 µM); in assay [3] it was 1.17 µg/mL (≈ 2.16 µM); in assay [4] it was 1.42 µg/mL (≈ 2.63 µM); in assay [5], 2.52 µg/mL (≈ 4.66 µM); in assay [6], 0.93 µg/mL (≈ 1.72 µM).

Turning to `Clc1ccc(-c2cnc(-c3cnc4nc(-c5ccc(Br)cc5)c(Nc5ccccc5)n4c3)[nH]2)cc1`, the minimum inhibitory concentration (MIC) stood at 11.6 µg/mL (≈ 21.5 µM) in assay [1]; 4.28 µg/mL (≈ 7.9 µM) in assay [2]; 1.89 µg/mL (≈ 3.49 µM) in assay [3]; 3.11 µg/mL (≈ 5.74 µM) in assay [4]; 1.82 µg/mL (≈ 3.36 µM) in assay [5]; 1.76 µg/mL (≈ 3.25 µM) in assay [6].

Take `Brc1ccc(-c2cnc(-c3ccc4nc(-c5ccc(Oc6ccccc6)cc5)c(Nc5ccccc5)n4c3)[nH]2)cc1`: the minimum inhibitory concentration (MIC) was determined as 19.9 µg/mL (≈ 33.2 µM) in assay [1]; 13.7 µg/mL (≈ 22.9 µM) in assay [2]; 10.7 µg/mL (≈ 17.9 µM) in assay [3]; 12.2 µg/mL (≈ 20.4 µM) in assay [4]; 11.8 µg/mL (≈ 19.7 µM) in assay [5]; 10.2 µg/mL (≈ 17.1 µM) in assay [6].

What is called MIC is the lowest concentration found to suppress growth.
